Measured values from ChEMBL document CHEMBL1153264, “(1,2,3-Triazol-4-yl)benzenamines: synthesis and activity against VEGF receptors 1 and 2” (Bioorg Med Chem Lett, 2009).

Tests used:
[1] = target: T1, Vascular endothelial growth factor receptor 2 (Homo sapiens, UniProt P35968); test: Inhibition of VEGFR2 by HTRF assay in presence of 2 uM ATP
Summary of the method: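 HTRF kinase assay with KDR enzyme (3–4 ng) and biotinylated pGAT substrate. ATP added to start, 45 min at RT. Stopped with EDTA/KF buffer plus Eu-cryptate anti-phosphotyrosine antibody, 2 h RT, then HTRF read. IC50 from 10-point log concentration curves, mean of at least two duplicate runs.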

[2] = target: T1, Vascular endothelial growth factor receptor 2; test: Binding affinity to VEGFR2 at IC50 in presence of ATP
Summary of the method: (§1)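 ATP competition assay with VEGFR-2. Five concentrations of ³²P ATP across 0-100 µM, each incubated with enzyme for 45 min at RT. Inhibitor was absent or present at two fixed levels.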

[3] = target: T1, Vascular endothelial growth factor receptor 2; test: Binding affinity to VEGFR2 at IC90 in presence of ATP; summary of the method: as §1
[4] = target: Insulin receptor (Homo sapiens) (UniProt P06213); test: Inhibition of IR at 10 uM
[5] = Inhibition of Bcr-Abl T315 mutant at 10 uM
[6] = target: Epidermal growth factor receptor (Homo sapiens) (UniProt P00533); test: Inhibition of EGFR at 10 uM
[7] = target: Hepatocyte growth factor receptor (Homo sapiens) (UniProt P08581); test: Inhibition of c-Met at 10 uM
[8] = target: Receptor tyrosine-protein kinase erbB-2 (Homo sapiens) (UniProt P04626); test: Inhibition of ErbB2 at 10 uM
[9] = target: Serine/threonine-protein kinase PLK1 (Homo sapiens) (UniProt P53350); test: Inhibition of Plk1 at 10 uM
[10] = target: Macrophage-stimulating protein receptor (Homo sapiens) (UniProt Q04912); test: Inhibition of Ron at 10 uM
[11] = target: Cyclin-dependent kinase 1 (Homo sapiens) (UniProt P06493); test: Inhibition of Cdk1 at 10 uM
[12] = target: Bcr/Abl fusion protein (Homo sapiens) (UniProt P00519+P11274); test: Inhibition of Bcr-Abl at 10 uM; assay type: protein assay
[13] = target: Aurora kinase B (Homo sapiens) (UniProt Q96GD4); test: Inhibition of Aurora B at 10 uM
[14] = target: Receptor-type tyrosine-protein kinase FLT3 (Homo sapiens) (UniProt P36888); test: Inhibition of Flt3 at 10 uM
[15] = Inhibition of PKA at 10 uM
[16] = target: Vascular endothelial growth factor receptor 1 (Homo sapiens, UniProt P17948); test: Inhibition of VEGFR1 by HTRF assay
[17] = target: Proto-oncogene tyrosine-protein kinase Src (Homo sapiens) (UniProt P12931); test: Inhibition of Src at 10 uM
[18] = target: Cyclin-dependent kinase 2 (Homo sapiens) (UniProt P24941); test: Inhibition of Cdk2 at 10 uM
[19] = target: T1, Vascular endothelial growth factor receptor 2; test: Inhibition of VEGF-induced phosphorylation of VEGFR2 by cell-based ELISA
[20] = target: Fibroblast growth factor receptor 1 (Homo sapiens) (UniProt P11362); test: Inhibition of FGFR1 at 10 uM
[21] = target: T2, Aurora kinase A (Homo sapiens) (UniProt O14965); test: Inhibition of Aurora A at 10 uM
T2 sequence (whole entry): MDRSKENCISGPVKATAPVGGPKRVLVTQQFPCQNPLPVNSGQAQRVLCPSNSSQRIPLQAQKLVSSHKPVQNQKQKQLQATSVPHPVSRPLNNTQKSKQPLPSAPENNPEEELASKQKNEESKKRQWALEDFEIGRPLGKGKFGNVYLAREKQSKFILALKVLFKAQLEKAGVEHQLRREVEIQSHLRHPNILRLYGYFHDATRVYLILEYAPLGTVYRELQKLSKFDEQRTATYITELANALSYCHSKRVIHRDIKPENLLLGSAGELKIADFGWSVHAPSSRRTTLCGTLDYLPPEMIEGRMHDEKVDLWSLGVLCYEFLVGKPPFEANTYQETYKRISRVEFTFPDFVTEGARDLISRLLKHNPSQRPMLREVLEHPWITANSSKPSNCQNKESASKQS

[22] = target: Insulin-like growth factor 1 receptor (Homo sapiens) (UniProt P08069); test: Inhibition of IGF1R at 10 uM
[23] = target: Glycogen synthase kinase-3 beta (Homo sapiens) (UniProt P49841); test: Inhibition of GSK3-beta at 10 uM

Chain of Fibroblast growth factor receptor 1 (Homo sapiens) (P11362 22-822 limits assumed): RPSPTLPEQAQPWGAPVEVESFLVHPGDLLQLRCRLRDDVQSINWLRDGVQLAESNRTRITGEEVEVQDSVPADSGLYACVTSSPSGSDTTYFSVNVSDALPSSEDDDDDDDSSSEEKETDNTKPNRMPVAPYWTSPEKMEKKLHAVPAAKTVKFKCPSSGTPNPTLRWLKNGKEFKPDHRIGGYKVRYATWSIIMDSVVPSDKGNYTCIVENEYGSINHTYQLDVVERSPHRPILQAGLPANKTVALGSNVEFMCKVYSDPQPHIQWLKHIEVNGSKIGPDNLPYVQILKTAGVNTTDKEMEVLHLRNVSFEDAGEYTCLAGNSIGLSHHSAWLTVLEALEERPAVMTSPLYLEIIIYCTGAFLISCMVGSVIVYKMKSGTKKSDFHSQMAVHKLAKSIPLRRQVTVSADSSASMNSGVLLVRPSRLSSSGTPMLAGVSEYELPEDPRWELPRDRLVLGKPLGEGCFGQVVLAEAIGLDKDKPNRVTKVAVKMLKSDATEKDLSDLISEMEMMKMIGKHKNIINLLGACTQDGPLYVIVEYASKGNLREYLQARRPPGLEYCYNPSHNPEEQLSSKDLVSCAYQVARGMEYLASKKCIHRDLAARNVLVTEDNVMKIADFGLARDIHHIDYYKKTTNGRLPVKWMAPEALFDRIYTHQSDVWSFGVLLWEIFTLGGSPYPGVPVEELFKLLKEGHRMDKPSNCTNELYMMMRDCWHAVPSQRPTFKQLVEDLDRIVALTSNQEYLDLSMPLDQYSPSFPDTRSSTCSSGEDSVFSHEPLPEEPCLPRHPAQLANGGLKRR
Chain of Proto-oncogene tyrosine-protein kinase Src (Homo sapiens) (P12931 2-536 limits assumed): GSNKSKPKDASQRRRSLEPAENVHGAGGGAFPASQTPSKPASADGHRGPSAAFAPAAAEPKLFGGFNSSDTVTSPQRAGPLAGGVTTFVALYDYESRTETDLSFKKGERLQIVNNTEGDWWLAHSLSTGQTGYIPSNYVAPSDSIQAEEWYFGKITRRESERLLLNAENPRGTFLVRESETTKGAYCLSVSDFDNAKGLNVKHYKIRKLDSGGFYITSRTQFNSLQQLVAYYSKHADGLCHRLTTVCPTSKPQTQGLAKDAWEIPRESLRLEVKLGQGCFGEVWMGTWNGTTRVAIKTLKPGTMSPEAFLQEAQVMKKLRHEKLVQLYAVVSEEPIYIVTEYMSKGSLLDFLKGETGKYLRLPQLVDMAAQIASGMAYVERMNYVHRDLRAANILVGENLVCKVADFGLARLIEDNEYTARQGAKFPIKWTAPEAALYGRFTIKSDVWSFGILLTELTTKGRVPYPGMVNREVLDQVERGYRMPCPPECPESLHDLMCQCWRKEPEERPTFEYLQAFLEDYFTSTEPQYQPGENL
Chain of Macrophage-stimulating protein receptor (Homo sapiens) (Q04912 25-304 limits assumed): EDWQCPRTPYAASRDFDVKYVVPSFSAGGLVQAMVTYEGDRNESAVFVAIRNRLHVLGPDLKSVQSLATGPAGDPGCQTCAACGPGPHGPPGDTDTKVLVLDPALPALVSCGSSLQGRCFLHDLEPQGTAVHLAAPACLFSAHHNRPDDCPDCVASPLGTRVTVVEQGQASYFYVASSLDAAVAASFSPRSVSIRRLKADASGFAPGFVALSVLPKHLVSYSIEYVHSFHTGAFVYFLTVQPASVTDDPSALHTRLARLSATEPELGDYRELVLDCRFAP
Chain of Macrophage-stimulating protein receptor (Homo sapiens) (Q04912 310-1400 limits assumed): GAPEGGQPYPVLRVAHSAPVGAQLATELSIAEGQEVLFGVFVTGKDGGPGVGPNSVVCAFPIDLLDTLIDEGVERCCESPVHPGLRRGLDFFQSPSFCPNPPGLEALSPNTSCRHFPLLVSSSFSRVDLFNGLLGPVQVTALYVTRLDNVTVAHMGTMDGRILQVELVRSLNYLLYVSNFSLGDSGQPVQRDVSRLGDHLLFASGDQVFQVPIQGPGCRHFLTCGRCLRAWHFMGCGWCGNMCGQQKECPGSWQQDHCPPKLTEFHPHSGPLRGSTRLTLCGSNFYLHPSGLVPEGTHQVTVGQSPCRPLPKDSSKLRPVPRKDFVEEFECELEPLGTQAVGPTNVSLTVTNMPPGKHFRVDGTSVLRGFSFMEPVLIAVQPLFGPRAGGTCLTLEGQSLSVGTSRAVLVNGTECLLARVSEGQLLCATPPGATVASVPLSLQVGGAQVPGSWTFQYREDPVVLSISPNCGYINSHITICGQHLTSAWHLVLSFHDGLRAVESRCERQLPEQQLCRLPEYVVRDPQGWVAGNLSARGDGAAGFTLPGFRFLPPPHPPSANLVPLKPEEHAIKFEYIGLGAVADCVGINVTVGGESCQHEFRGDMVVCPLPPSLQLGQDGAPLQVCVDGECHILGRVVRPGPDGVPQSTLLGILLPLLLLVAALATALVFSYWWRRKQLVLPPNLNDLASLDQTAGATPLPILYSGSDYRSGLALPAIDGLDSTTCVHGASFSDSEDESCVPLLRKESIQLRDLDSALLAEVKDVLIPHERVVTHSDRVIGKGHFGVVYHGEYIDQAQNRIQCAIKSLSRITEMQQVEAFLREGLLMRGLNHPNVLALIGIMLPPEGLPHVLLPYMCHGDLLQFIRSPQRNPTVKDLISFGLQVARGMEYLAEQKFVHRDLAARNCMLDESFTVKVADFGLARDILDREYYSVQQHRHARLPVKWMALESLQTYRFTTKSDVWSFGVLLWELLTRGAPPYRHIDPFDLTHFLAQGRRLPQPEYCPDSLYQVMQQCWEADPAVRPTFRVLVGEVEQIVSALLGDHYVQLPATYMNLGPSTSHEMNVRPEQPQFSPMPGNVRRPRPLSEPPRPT
Chain of Cyclin-dependent kinase 1 (Homo sapiens) (P06493 whole entry, looked up, the tested form may be a part): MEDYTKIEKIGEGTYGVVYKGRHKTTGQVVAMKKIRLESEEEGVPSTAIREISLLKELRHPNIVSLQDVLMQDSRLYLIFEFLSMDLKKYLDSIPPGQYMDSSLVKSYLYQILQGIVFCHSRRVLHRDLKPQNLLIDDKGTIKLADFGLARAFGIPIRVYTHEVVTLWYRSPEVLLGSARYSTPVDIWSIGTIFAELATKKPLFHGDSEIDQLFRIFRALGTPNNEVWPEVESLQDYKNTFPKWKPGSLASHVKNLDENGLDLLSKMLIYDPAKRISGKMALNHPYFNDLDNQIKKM
Chain of Epidermal growth factor receptor (Homo sapiens) (P00533 whole entry): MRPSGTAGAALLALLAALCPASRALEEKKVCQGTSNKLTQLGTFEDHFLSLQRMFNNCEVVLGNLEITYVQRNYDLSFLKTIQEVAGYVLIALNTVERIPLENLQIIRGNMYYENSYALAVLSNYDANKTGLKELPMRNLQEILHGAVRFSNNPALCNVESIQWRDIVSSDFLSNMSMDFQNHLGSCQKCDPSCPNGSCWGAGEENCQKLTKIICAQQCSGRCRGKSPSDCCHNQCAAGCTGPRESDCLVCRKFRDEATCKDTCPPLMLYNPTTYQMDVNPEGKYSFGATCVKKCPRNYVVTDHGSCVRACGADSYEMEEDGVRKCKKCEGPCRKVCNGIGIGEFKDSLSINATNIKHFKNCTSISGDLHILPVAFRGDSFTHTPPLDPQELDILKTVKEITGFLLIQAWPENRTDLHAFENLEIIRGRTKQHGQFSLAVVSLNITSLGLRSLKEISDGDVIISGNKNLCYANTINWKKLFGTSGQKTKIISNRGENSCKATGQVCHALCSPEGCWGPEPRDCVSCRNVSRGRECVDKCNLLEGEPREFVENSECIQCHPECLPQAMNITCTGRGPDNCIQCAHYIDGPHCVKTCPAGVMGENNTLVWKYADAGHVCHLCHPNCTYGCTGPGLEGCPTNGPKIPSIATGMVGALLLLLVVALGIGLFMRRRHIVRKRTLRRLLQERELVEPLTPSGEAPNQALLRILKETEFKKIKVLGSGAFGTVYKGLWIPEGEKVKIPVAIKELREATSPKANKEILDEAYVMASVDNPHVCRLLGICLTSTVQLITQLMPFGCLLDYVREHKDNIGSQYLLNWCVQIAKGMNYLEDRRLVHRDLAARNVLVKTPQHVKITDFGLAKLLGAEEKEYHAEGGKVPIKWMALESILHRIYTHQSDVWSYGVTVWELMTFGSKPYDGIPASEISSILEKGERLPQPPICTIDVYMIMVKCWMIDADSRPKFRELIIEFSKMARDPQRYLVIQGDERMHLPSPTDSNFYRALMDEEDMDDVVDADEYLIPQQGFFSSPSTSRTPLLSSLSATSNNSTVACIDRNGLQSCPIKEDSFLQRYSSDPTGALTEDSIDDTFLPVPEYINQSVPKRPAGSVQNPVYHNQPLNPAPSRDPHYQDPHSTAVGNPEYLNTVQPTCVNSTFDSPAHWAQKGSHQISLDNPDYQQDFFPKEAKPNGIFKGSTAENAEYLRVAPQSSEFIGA
Chain of Serine/threonine-protein kinase PLK1 (Homo sapiens) (P53350 whole entry): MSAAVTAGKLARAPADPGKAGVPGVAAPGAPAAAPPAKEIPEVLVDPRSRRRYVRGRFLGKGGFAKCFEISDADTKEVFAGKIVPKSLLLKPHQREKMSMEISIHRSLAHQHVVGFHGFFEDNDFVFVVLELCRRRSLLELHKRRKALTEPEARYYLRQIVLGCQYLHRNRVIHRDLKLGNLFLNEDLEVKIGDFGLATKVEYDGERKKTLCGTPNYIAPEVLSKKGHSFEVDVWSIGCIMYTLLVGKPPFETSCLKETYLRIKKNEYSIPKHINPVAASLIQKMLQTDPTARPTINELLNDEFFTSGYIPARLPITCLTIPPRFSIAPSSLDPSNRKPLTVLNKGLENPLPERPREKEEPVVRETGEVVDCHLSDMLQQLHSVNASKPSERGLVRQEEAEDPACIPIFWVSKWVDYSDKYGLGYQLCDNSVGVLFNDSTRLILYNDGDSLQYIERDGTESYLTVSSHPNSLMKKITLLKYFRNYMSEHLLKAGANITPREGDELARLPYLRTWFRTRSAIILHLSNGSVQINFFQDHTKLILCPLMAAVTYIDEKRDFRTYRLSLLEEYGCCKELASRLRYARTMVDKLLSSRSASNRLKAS

Structure (SMILES) | IC50 [1] | Ki [2] | Ki [3] | inhibition [4] | inhibition [5] | inhibition [6] | inhibition [7] | inhibition [8] | inhibition [9] | inhibition [10] | inhibition [11] | inhibition [12] | inhibition [13] | inhibition [14] | inhibition [15] | IC50 [16] | inhibition [17] | inhibition [18] | IC50 [19] | inhibition [20] | other results
FC(F)(F)c1cccc(-n2cc(-c3ccccc3NCc3ccncc3)nn2)c1 | 0.051 µM | 0.09 µM | 0.08 µM | < 30% | < 30% | < 30% | < 30% | < 30% | < 30% | < 30% | < 30% | < 30% | < 30% | < 30% | < 30% | 0.066 µM | < 30% | < 30% | 0.096 µM | < 30% | inhibition [21]: < 30%; inhibition [22]: < 30%; inhibition [23]: < 30%
CC(C)c1cccc(-n2cc(-c3ccccc3NCc3ccncc3)nn2)c1 | 0.11 µM | 0.16 µM | 0.14 µM | < 30% | < 30% | < 30% | < 30% | < 30% | < 30% | < 30% | < 30% | < 30% | < 30% | < 30% | < 30% | 0.13 µM | < 30% | < 30% | 0.15 µM | < 30% | inhibition [21]: < 30%; inhibition [22]: < 30%; inhibition [23]: < 30%
Clc1cccc(-n2cc(-c3ccccc3NCc3ccncc3)nn2)c1 | 0.087 µM | 0.12 µM | 0.11 µM | < 30% | < 30% | < 30% | < 30% | < 30% | < 30% | < 30% | < 30% | < 30% | < 30% | < 30% | < 30% | 0.13 µM | < 30% | < 30% | 0.16 µM | < 30% | inhibition [21]: < 30%; inhibition [22]: < 30%; inhibition [23]: < 30%
